# Tests used:
# Type in all cases: functional, organism-based
# [1] = test system: Human immunodeficiency virus 2; test: Inhibitory effect against HIV-2 replication in CEM cells.; conditions: Human immunodeficiency virus 2, CCRF-CEM
# Procedure, shortened: (§1)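 CEM cells (4×10^5/mL; wild-type CEM/0 or thymidine kinase-deficient CEM/TK⁻) infected with HIV-1 or HIV-2 (ROD) at ~100 CCID50/mL, then mixed 1:1 with serial compound dilutions. After 4 days, virus-induced giant cell formation was scored microscopically. EC50 is the concentration inhibiting virus-induced cytopathicity by 50%.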
# [2] = test system: Human immunodeficiency virus 1; test: Inhibitory effect against HIV-1 replication in CEM cells.; conditions: Human immunodeficiency virus 1, CCRF-CEM; procedure, shortened: as §1
# [3] = test system: Human immunodeficiency virus 2; test: Inhibitory effect against HIV-2 replication in CEM /TK-(thymidine kinase deficient) cells.; conditions: Human immunodeficiency virus 2, CCRF-CEM; procedure, shortened: as §1
SMILES,EC50 [1],EC50 [2],EC50 [3]
Cc1cn([C@@H]2O[C@H](CO[Si](C)(C)C(C)(C)C)C3(OS(=O)(=O)C=C3N)[C@H]2O[Si](C)(C)C(C)(C)C)c(=O)[nH]c1=O (stereo partly drawn),> 6 µM,0.05 µM,> 6 µM
Cc1cn(C2CC(N=[N+]=[N-])C(CO)O2)c(=O)n(CCCBr)c1=O (stereo not drawn),> 50 µM,> 50 µM,
Cc1cn(C2CC(N=[N+]=[N-])C(CO)O2)c(=O)n(CCCCCCCCCBr)c1=O (stereo not drawn),> 8 µM,> 8 µM,> 8 µM
Cc1cn([C@@H]2O[C@H](CO[Si](C)(C)C(C)(C)C)[C@@]3(OS(=O)(=O)C=C3N)[C@H]2O[Si](C)(C)C(C)(C)C)c(=O)n(CCCn2c(=O)c(C)cn([C@H]3C[C@H](O)[C@@H](CO)O3)c2=O)c1=O,> 4 µM,0.06 µM,> 4 µM
Cc1cn([C@@H]2O[C@H](CO[Si](C)(C)C(C)(C)C)[C@@]3(OS(=O)(=O)C=C3N)[C@H]2O[Si](C)(C)C(C)(C)C)c(=O)n(CCCCCCn2c(=O)c(C)cn([C@H]3C[C@H](O)[C@@H](CO)O3)c2=O)c1=O,> 4 µM,0.55 µM,
Cc1cn([C@@H]2O[C@H](CO[Si](C)(C)C(C)(C)C)[C@@]3(OS(=O)(=O)C=C3N)[C@H]2O[Si](C)(C)C(C)(C)C)c(=O)n(CCCCCCCn2c(=O)c(C)cn([C@H]3C[C@H](N=[N+]=[N-])[C@@H](CO)O3)c2=O)c1=O,> 100 µM,1.58 µM,
Cc1cn([C@@H]2O[C@H](CO[Si](C)(C)C(C)(C)C)[C@@]3(OS(=O)(=O)C=C3N)[C@H]2O[Si](C)(C)C(C)(C)C)c(=O)n(CCCCCCn2c(=O)c(C)cn([C@H]3C[C@H](N=[N+]=[N-])[C@@H](CO)O3)c2=O)c1=O,> 100 µM,0.21 µM,> 100 µM
Cc1cn([C@@H]2O[C@H](CO[Si](C)(C)C(C)(C)C)[C@@]3(OS(=O)(=O)C=C3N)[C@H]2O[Si](C)(C)C(C)(C)C)c(=O)n(CCCCCn2c(=O)c(C)cn([C@H]3C[C@H](N=[N+]=[N-])[C@@H](CO)O3)c2=O)c1=O,> 100 µM,0.22 µM,> 100 µM
Cc1cn([C@@H]2O[C@H](CO[Si](C)(C)C(C)(C)C)[C@@]3(OS(=O)(=O)C=C3N)[C@H]2O[Si](C)(C)C(C)(C)C)c(=O)n(CCCCCCBr)c1=O,> 25 µM,0.47 µM,
Cc1cn([C@@H]2O[C@H](CO[Si](C)(C)C(C)(C)C)[C@@]3(OS(=O)(=O)C=C3N)[C@H]2O[Si](C)(C)C(C)(C)C)c(=O)n(CCCBr)c1=O,> 100 µM,0.11 µM,
Cc1cn([C@H]2C[C@H](O)[C@@H](CO)O2)c(=O)n(CCCCCCCn2c(=O)c(C)c(Sc3ccccc3)n(COCCO)c2=O)c1=O,> 30 µM,> 30 µM,
Cc1cn([C@H]2C[C@H](O)[C@@H](CO)O2)c(=O)n(CCCCCCn2c(=O)c(C)c(Sc3ccccc3)n(COCCO)c2=O)c1=O,> 30 µM,79 µM,
Cc1cn([C@@H]2O[C@H](CO[Si](C)(C)C(C)(C)C)[C@@]3(OS(=O)(=O)C=C3N)[C@H]2O[Si](C)(C)C(C)(C)C)c(=O)n(CCCCn2c(=O)c(C)cn([C@H]3C[C@H](N=[N+]=[N-])[C@@H](CO)O3)c2=O)c1=O,> 100 µM,0.2 µM,> 100 µM
Cc1cn([C@@H]2O[C@H](CO[Si](C)(C)C(C)(C)C)[C@@]3(OS(=O)(=O)C=C3N)[C@H]2O[Si](C)(C)C(C)(C)C)c(=O)n(CCCn2c(=O)c(C)cn([C@H]3C[C@H](N=[N+]=[N-])[C@@H](CO)O3)c2=O)c1=O,> 100 µM,0.1 µM,> 100 µM
Cc1cn([C@@H]2O[C@H](CO[Si](C)(C)C(C)(C)C)[C@@]3(OS(=O)(=O)C=C3N)[C@H]2O[Si](C)(C)C(C)(C)C)c(=O)n(CCCCCCCCCn2c(=O)c(C)cn([C@H]3C[C@H](N=[N+]=[N-])[C@@H](CO)O3)c2=O)c1=O,> 100 µM,15.3 µM,> 100 µM
Cc1cn([C@@H]2O[C@H](CO[Si](C)(C)C(C)(C)C)[C@@]3(OS(=O)(=O)C=C3N)[C@H]2O[Si](C)(C)C(C)(C)C)c(=O)n(CCCCCCCn2c(=O)c(C)cn([C@H]3C[C@H](O)[C@@H](CO)O3)c2=O)c1=O,> 4 µM,0.22 µM,

SMILES,EC50 [1],EC50 [2],EC50 [3]
Cc1cn([C@@H]2O[C@H](CO[Si](C)(C)C(C)(C)C)[C@@]3(OS(=O)(=O)C=C3N)[C@H]2O[Si](C)(C)C(C)(C)C)c(=O)n(CCCCCCCCn2c(=O)c(C)cn([C@H]3C[C@H](N=[N+]=[N-])[C@@H](CO)O3)c2=O)c1=O,> 100 µM,1.56 µM,
Cc1cn([C@H]2C[C@H](O)[C@@H](CO)O2)c(=O)n(CCCCCCCBr)c1=O,> 10 µM,> 10 µM,> 10 µM
Cc1cn([C@@H]2O[C@H](CO[Si](C)(C)C(C)(C)C)[C@@]3(OS(=O)(=O)C=C3N)[C@H]2O[Si](C)(C)C(C)(C)C)c(=O)n(CCCCCCCCCBr)c1=O,> 1 µM,> 1 µM,> 1 µM
Cc1cn([C@@H]2O[C@H](CO[Si](C)(C)C(C)(C)C)[C@@]3(OS(=O)(=O)C=C3N)[C@H]2O[Si](C)(C)C(C)(C)C)c(=O)n(CCCCCCCCBr)c1=O,> 1 µM,> 1 µM,> 1 µM
Cc1cn([C@@H]2O[C@H](CO[Si](C)(C)C(C)(C)C)[C@@]3(OS(=O)(=O)C=C3N)[C@H]2O[Si](C)(C)C(C)(C)C)c(=O)n(CCCCCCCBr)c1=O,> 1 µM,0.79 µM,> 5 µM
Cc1cn(C2CC(N=[N+]=[N-])C(CO)O2)c(=O)n(CCCCCCn2c(=O)c(C)c(Sc3ccccc3)n(COCCO)c2=O)c1=O (stereo not drawn),> 5 µM,> 5 µM,> 5 µM
Cc1cn(C2CC(N=[N+]=[N-])C(CO)O2)c(=O)n(CCCCCBr)c1=O (stereo not drawn),> 50 µM,> 50 µM,> 10 µM
Cc1cn(C2CC(N=[N+]=[N-])C(CO)O2)c(=O)n(CCCCCCBr)c1=O (stereo not drawn),,,> 45 µM
Cc1cn(C2CC(N=[N+]=[N-])C(CO)O2)c(=O)n(CCCCCCCn2c(=O)c(C)c(Sc3ccccc3)n(COCCO)c2=O)c1=O (stereo not drawn),> 5 µM,> 5 µM,
Cc1c(Sc2ccccc2)n(COCCO)c(=O)n(CCCCCCCBr)c1=O,> 8 µM,> 8 µM,> 8 µM
Cc1cn(C2CC(N=[N+]=[N-])C(CO)O2)c(=O)n(CCCCCCCCBr)c1=O (stereo not drawn),> 8 µM,> 8 µM,> 8 µM
Cc1c(Sc2ccccc2)n(COCCO)c(=O)n(CCCCCCBr)c1=O,,,> 8 µM
Cc1cn([C@H]2C[C@H](O)[C@@H](CO)O2)c(=O)[nH]c1=O [DOXRIBTIMINE],> 40 µM,> 40 µM,> 40 µM
Cc1c(Sc2ccccc2)n(COCCO)c(=O)[nH]c1=O [HEPT],> 100 µM,,> 100 µM
Cc1cn([C@H]2C[C@H](N=[N+]=[N-])[C@@H](CO)O2)c(=O)[nH]c1=O [ZIDOVUDINE],0.011 µM,0.011 µM,> 35 µM
